GASC-1 inh – inhibitors of human GASC-1 (JMJD2C) demethylase. Q9H3R0. GST-JMJD2C(1-420) H3K9me3 demethylation, DELFIA europium. inhibition, % at 2.35 µM. 330,000 compounds, 0.069% hits. AID 2099;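 active = more than half of a compound's replicate wells show inhibition beyond 50%, single wells judged on their own value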;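 also: signal counts dimethyl H3K9 product captured on neutravidin plate; 0% = median of DMSO wells and 100% = 0.3 times that DMSO median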
proCasp7 act – activates human procaspase-7, counter-screen for procaspase-3 activators; P55210; recombinant procaspase-7, Ac-DEVD-pNA absorbance 405 nm; D23A/D198A/D206A triple mutant, cannot self-cleave; scale: DMSO 0, 5 µM enzyme 100; activation, % at 8.5 µM; 330,000 compounds, 0.093% hits;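 active = percent activation above the screen-wide mean plus 3 SD, cut at about 25% in these data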
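Assay system: Uncleavable procaspase-7 mutant enzyme; Input: 2 µM procaspase-7 mutant as dispensed; Also added: DEVD-pNA substrate; Medium: Zinc-free HEPES pH 7.4 with 300 mM NaCl, 0.01% Triton X-100; Timing: 1 h compound preincubation, 2 h substrate cleavage, 25 °C; Measured by: Epi-absorbance of released pNA at 405 nm, two timepoints.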
GRK2 inh – human GRK2 inhibition via aptamer displacement. P25098. bead flow cytometry, FAM-aptamer displacement from GRK2. inhibition of aptamer binding, % at 10 µM. 330,000 compounds, 0.59% hits;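 active = inhibition of aptamer binding above 40%, roughly 3 SD of noise, on plates passing a quality check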;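 also: median bead fluorescence of bound FAM aptamer so fluorescent compounds give negative values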
Lipid droplet – hepatic lipid droplet formation modulation; 240,000 compounds, 0.4% hits; AML12 mouse hepatocytes, oleate lipid droplets, BODIPY imaging; inhibition, % at 6.5 µM; AID 1656;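 active = lipid droplet intensity inhibited by at least 50%, with more than 500 cells counted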
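Assay system: AML12 mouse liver cells | Compound dosing: One dose, 6.5 µM compound | Read-out basis: Droplet intensity reduction, % inhibition | Measured by: Fluorescence imaging, 20x objective, two fields per well | Schedule: Overnight treatment with compound plus oleate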
procasp3 activ – activators of human procaspase-3 | P42574 | recombinant procaspase-3 D3A, Ac-DEVD-pNA absorbance 405 nm | activation, % at 8.5 µM | 330,000 compounds, 0.11% hits | AID 463141;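 active = activation above the mean of all tested compounds plus 3 SD, cut at about 21% in these data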;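 also: 0% = DMSO alone and 100% = DMSO wells spiked with extra 5 µM PC-3 D3A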
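Technique: 405 nm absorbance of p-nitroaniline, reads at 0 and 120 min; Test system: Procaspase-3 D3A mutant; Incubation: 1 h enzyme-compound preincubation, then 2 h substrate reaction, 25 °C; Repeats: singlicate, each compound tested once; Benchmarks: low control DMSO wells, high control DMSO plus 5 µM PC-3 D3A.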
VLA-4 inh – inhibition in a human VLA-4 binding assay; inhibition, % (about 7 µM as worked out from the volumes in the protocol); VLA-4 expressing cells, ligand binding flow cytometry; 330,000 compounds, 0.2% hits; P13612; in the data active = inhibition above about 50%
Target sequence (P13612 whole entry, looked up): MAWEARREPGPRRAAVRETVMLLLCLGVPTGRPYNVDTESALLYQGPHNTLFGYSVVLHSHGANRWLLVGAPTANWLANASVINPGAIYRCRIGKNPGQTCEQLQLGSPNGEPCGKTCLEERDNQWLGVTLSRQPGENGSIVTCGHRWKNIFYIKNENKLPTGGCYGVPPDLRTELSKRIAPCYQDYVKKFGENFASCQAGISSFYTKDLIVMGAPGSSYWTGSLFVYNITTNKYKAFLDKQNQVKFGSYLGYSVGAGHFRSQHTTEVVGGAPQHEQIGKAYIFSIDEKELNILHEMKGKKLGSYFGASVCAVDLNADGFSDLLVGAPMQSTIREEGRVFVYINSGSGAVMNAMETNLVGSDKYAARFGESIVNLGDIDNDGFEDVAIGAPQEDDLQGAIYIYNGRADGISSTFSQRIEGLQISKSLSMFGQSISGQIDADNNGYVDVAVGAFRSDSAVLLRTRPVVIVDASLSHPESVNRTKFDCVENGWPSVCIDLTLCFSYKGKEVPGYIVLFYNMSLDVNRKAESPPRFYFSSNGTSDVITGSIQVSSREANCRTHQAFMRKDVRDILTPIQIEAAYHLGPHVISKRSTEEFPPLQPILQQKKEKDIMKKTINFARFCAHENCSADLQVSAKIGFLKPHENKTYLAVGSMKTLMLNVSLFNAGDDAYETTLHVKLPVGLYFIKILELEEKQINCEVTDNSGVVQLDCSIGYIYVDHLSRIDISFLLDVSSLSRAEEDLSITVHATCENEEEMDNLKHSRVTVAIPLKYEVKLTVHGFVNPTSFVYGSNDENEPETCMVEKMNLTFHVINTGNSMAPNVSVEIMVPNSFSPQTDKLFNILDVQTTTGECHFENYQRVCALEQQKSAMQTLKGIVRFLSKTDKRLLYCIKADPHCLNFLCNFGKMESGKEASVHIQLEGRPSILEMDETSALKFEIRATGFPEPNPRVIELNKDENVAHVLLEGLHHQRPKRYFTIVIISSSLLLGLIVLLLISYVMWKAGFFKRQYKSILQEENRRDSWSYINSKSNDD
GRK2 inh confirm – confirmation of human GRK2 inhibitors displacing RNA aptamer; shares compounds with GRK2 inh; bead-bound GRK2, FAM-aptamer displacement, flow cytometry; aptamer displacement, % at 10 µM; 2,000 compounds, 4% hits; AID 504451;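 active = aptamer displacement above 40%, near three times the noise of non-fluorescent compounds, on plates passing quality checks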;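 also: negative values mostly reflect intrinsic compound fluorescence rather than true enhancement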
Aptamer quench – counter-screen for GRK2 aptamer inhibitors: fluorescent aptamer quenchers. shares compounds with GRK2 inh. Fluorescent RNA aptamer beads, quenching, flow cytometry; hits give high values. fluorescence change (kMESF span), kMESF (no concentration beside the values). 110 tested, under 10 active. AID 504521;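 active = compounds whose bead fluorescence drops by more than 37 kMESF across the dose range, marking them as dye quenchers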
FAM quench CP1 – aptamer fluorescence quenching in GRK2 counter-screen; shares compounds with GRK2 inh; Carboxyfluorescein RNA aptamer on beads, flow cytometry quenching; hits give low values; fluorescence response (% of DMSO), % at 10 µM; 2,000 tested, under 10 active; AID 504580;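 active = compounds that quench the bead-bound fluorescent RNA probe, cutting fluorescence to under half of the solvent control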;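 also: counterscreen run without GRK2 so only probe quenching by compound is measured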
GRK2 confirm 2 – human GRK2 inhibition confirmation, cherry pick 2 | AID 504782 | bead-bound GRK2, FAM-aptamer displacement, flow cytometry | inhibition of aptamer binding, % at 10 µM | shares compounds with GRK2 inh | 360 tested, under 10 active;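 active = inhibition of aptamer binding above 40%, about triple the noise seen with nonglowing compounds, on plates passing quality control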;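 also: negative values mostly come from compounds that fluoresce themselves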
Aptamer quench3 – aptamer fluorescence quenching in GRK2 counter-screen dose response | change in fluorescence (kMESF span), kMESF (test concentration not listed) | shares compounds with GRK2 inh | AID 504819 | 25 tested, under 10 active | Streptavidin beads, FAM-RNA aptamer fluorescence quenching, flow cytometry;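 active = compounds quenching the bead-bound labeled aptamer, with fluorescence dropping by more than 37 kMESF over the dose range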
FAM quench CP2 – aptamer fluorescence quenching in GRK2 counter-screen; fluorescence response vs DMSO, % at 10 µM; 360 tested, under 10 active; shares compounds with GRK2 inh; carboxyfluorescein RNA aptamer beads, flow cytometry quenching; hits give low values;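 active = response vs DMSO under 50%, meaning signal dropped by over half, treated as fluorescence quencher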;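 also: labelled aptamer on streptavidin beads without GRK2 as a quench counter-screen; 100% = bead fluorescence of DMSO wells and lower means quenching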
FAM quench DR – counter-screen for GRK2 aptamer binding inhibitors: aptamer fluorescence quenching; shares compounds with GRK2 inh; fluorescence ratio to DMSO, % at 11.1 µM; 35 tested, under 10 active; Bead-bound FAM RNA aptamer fluorescence quenching, flow cytometry; hits give low values;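 active = compounds that dim the fluorescent label, raw bead signal shifting by over 33 units between lowest and highest dose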
* = called active by the depositor; i = inactive; x = not tested or not shown. Shown are actives, neighbours in structure and some others; about 1.3% of the full set was active somewhere.

SMILES	GASC-1 inh	proCasp7 act	GRK2 inh	Lipid droplet	procasp3 activ	VLA-4 inh	GRK2 inh confirm	FAM quench CP1	others
CC(=O)Oc1ccc2ccc(=O)oc2c1	15.8	-0.8	80.0*	-1.9	-38.4	-20.8	-1.5	99.5
CCOC(=O)c1c(C)nc(C)c(C(=O)OCC)c1-c1ccc(O)c(OC)c1	-20.6	-17.9	0.0	10.1	-20.7	2.1	x	x
COC(=O)c1cc(S(=O)(=O)NCC2CCN(CCc3ccc(OC)cc3)CC2)c[nH]1	-0.9	-3.0	0.0	20.7	4.3	6.4	x	x
CC[C@@H](C)[C@@H]1CN([C@@H](C)CN2CCC[C@H]2CN2C(N)=NC[C@H]2CC(C)C)C(=N)N1CCc1ccc(Cl)c(Cl)c1	-5.1	-9.0	84.0*	x	-2.2	14.9	x	x	GRK2 confirm 2=-81.2;FAM quench CP2=99.0
O=C(COC(=O)c1ccc(O)cc1)Nc1cc(C(F)(F)F)ccc1Cl	-2.6	-4.1	1.0	22.9	-0.9	-1.1	x	x
Cc1ccc(NC(=O)CN2C(=O)N/C(=C/c3cccn3-c3ccc(C(=O)O)cc3)C2=O)cc1	35.8	-1.6	96.0*	32.3	-6.2	27.7	86.1*	94.5	Aptamer quench=-0.9
Cc1cc(C)c(NC(=O)CSc2nc(=O)n3cc(C)ccc3n2)c(C)c1	-11.0	1.4	2.0	x	-3.7	6.0	x	x
O=C(N/N=C/c1ccc(OC(=O)c2ccccc2Cl)cc1)c1ccccn1	-10.3	0.7	1.0	-8.9	8.6	-4.3	x	x
CCOc1ccc(CCNC(=O)COC(=O)C2CC2)cc1OCC	4.0	0.1	1.0	x	4.6	-0.1	x	x
CCOc1ccc(NC(=O)CCS(=O)(=O)c2ccc(Br)cc2)cc1	2.1	-2.7	83.0*	-3.6	-3.3	14.1	x	x	GRK2 confirm 2=60.0*;Aptamer quench3=-0.2;FAM quench CP2=102.0;FAM quench DR=102.0
O=C(Cn1cc([N+](=O)[O-])cn1)Nc1ccccn1	3.2	-1.1	60.0*	x	-4.1	-13.4	-1.3	96.4
O=C(CCS(=O)(=O)c1ccc(Br)cc1)NC1CCCC1	36.6	6.3	80.0*	-6.1	6.4	-4.2	61.2*	98.5	Aptamer quench=0.6;Aptamer quench3=4.6
Cc1nn(-c2cccc(Cl)c2)nc1C(=O)Nc1cccc(C(=O)NC2CC2)c1	-4.3	-1.4	2.0	x	-6.5	3.2	1.4	96.0
CS(=O)(=O)c1ccc(NC(=O)CCN2C(=O)C3CCCCC3C2=O)cc1 (stereo unspecified)	4.3	4.0	0.0	x	-2.6	9.4	x	x
O=C(Cn1cc([N+](=O)[O-])cn1)Nc1nccs1	-6.9	-8.2	0.0	-4.3	1.3	2.5	x	x
Cc1oc2c(c(C)cc3oc(=O)c(CC(=O)NCCCN4CCCC4=O)c(C)c32)c1C	0.3	-6.7	6.0	-10.9	1.4	4.4	0.1	94.3
O=C(CCS(=O)(=O)c1ccc(Br)cc1)Nc1cc(F)ccc1F	-0.3	0.0	82.0*	-21.9	-0.3	-1.7	x	x	GRK2 confirm 2=25.5;Aptamer quench3=1.4;FAM quench CP2=100.0;FAM quench DR=99.0
O=C(NCCc1ccccc1)C(=O)NCC1CCCN1S(=O)(=O)c1cccs1 (stereo unspecified)	-0.5	8.8	0.0	x	1.8	7.8	x	x
CC(C)CCn1c(=O)c2ccccc2n2c(=S)[nH]nc12	10.0	-25.2	0.0	18.1	-19.7	17.2	x	x
Cc1cccc(C(=O)NNC(=O)c2c(O)c3ccccc3n(C)c2=O)c1	-4.7	-3.5	0.0	-6.5	2.0	9.4	x	x
COc1ccc(C2CC(c3cccc(Cl)c3)=NN2c2ccc(S(N)(=O)=O)cc2)cc1 (stereo unspecified)	x	-4.3	0.0	x	15.3	x	x	x
O=C(O)c1ccc(CS(=O)(=O)c2cccc(C(F)(F)F)c2)o1	2.0	1.5	0.0	13.0	-5.3	7.2	x	x	GRK2 confirm 2=-1.6;FAM quench CP2=101.0
CC(=O)c1cccc(NC(=O)c2c(C)nn(-c3ccccc3)c2Cl)c1	-12.7	-2.1	0.0	11.3	4.5	7.2	1.5	84.1
CCCc1cc(=O)[nH]c(SCC(=O)c2c[nH]c3ccccc23)n1	-15.2	8.8	59.0*	0.1	2.1	-21.0	-2.2	115.6
CCCCCC/C=C/c1ccc([C@H]2[C@H]3C=CC[C@@H](C)[C@@H]3C(=O)N2Cc2ccccc2)c(F)c1	3.1	1.6	1.0	-5.9	-10.6	4.2	3.4	93.8
SMILES	GASC-1 inh	proCasp7 act	GRK2 inh	Lipid droplet	procasp3 activ	VLA-4 inh	GRK2 inh confirm	FAM quench CP1	others
CC(C)NC(=O)c1cc2c(=O)n3ccccc3nc2s1	-7.0	2.3	0.0	17.9	-1.9	-2.1	x	x
COc1ccc(NC(=O)CSCC(=O)Oc2c(OC)cccc2OC)cc1	-20.9	8.4	0.0	x	11.6	2.2	x	x
Cc1cccc(NC(=O)c2csnn2)n1	-19.0	-4.0	34.0	3.7	-8.4	-17.2	-3.2	98.4
Cc1cc(C)nc(NS(=O)(=O)c2ccc(NC(=O)c3ccc4c(c3)OCCO4)cc2)n1	-17.4	-2.8	3.0	-0.2	7.4	4.5	x	x
CCc1ccccc1NC(=O)CCS(=O)(=O)c1ccc(Br)cc1	-3.7	-3.2	57.0*	x	3.6	9.8	30.2	96.1	Aptamer quench=-0.1;Aptamer quench3=-1.3;FAM quench DR=99.0
Nn1c(COc2cccc(Br)c2)nnc1SCC(=O)NCC1CCCO1 (stereo unspecified)	0.4	-3.1	0.0	x	-0.5	2.6	x	x
CC(=O)NC(Cc1c[nH]c2ccccc12)C(=O)N1CCN(S(=O)(=O)c2ccccc2)CC1 (stereo unspecified)	-3.9	7.0	3.0	x	0.7	-7.5	x	x
CCn1cc([N+](=O)[O-])c(=O)c2cc(F)c(N3CCOCC3)cc21	-22.2	-68.7	64.0*	-11.8	-11.3	-8.2	0.5	98.2
COc1cccc(C=Nc2ccc(N3CCOCC3)cc2)c1O	0.1	-15.3	3.0	1.6	-3.9	11.4	x	x
CCOc1ccccc1NC(=O)CCS(=O)(=O)c1ccc(Br)cc1	13.8	3.8	98.0*	1.5	2.0	-5.3	92.0*	95.2	Aptamer quench=-4;Aptamer quench3=0.2;FAM quench DR=100.0

Bioassay records: PubChem BioAssay, several laboratories
